Measured values taken from paper PMC3668520 (FEBS Open Bio, 2013).

Assays:
EBI2 = settings: at 5 μM; ref PubChem BioAssay ID: 651636; cited from earlier work
FLAG-tagged human EBI2 = FLAG-tagged human EBI2 (Homo sapiens, UniProt P32249); assay: [35S]GTPγS binding to membranes from CHO cells stably expressing EBI2; assay type: biochemical
In short: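 Membranes from CHO Flp-In cells stably expressing M1-FLAG-EBI2 or pcDNA5 (10 μg) were incubated 30 min with ligands and 1 nM [35S]GTPγS. WGA SPA beads (2.8 mg/mL) were then added for 30 min, followed by centrifugation and scintillation counting. Nonspecific binding was defined with 40 μM unlabelled GTPγS. Inhibition was run at 1 nM 7α,25-OHC. Agonist curves were run at 0, 100 nM, 1 μM and 10 μM antagonist. Kd and slope come from Schild regression (x-intercept). Three independent experiments.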

[1] = tested on: B cells isolated from wt and EBI2-overexpressing C57BL/6 mice; assay: Ex vivo B cell chemotaxis; assay type: cell-based, mouse
In short: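 B cells came from wt and EBI2-overexpressing C57BL/6 mice. 7α,25-OHC and/or test compound was placed in the lower chamber, and 200,000 cells went onto 5 μm-pore filters. After 5 h at 37 °C, migrated cells were quantified by CellTiterGlo luminescence. Agonist response is expressed as chemotactic index (four experiments). Inhibition was tested on EBI2-overexpressing cells with 0.1 nM 7α,25-OHC, relative to agonist alone (three experiments).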

[2] = tested on: FLAG-tagged human EBI2 (ERK1/2 phosphorylation); assay: ERK1/2 phosphorylation in CHO cells stably expressing EBI2; assay type: cell-based; settings: 10 min, read-out: EC50, ERK1/2 activation
[3] = tested on: FLAG-tagged human EBI2 (p38 phosphorylation); assay: p38 phosphorylation in CHO cells stably expressing EBI2; assay type: cell-based; settings: serum-starved CHO EBI2 cells; ptx-sensitive

Sequence of FLAG-tagged human EBI2 (P32249 whole entry): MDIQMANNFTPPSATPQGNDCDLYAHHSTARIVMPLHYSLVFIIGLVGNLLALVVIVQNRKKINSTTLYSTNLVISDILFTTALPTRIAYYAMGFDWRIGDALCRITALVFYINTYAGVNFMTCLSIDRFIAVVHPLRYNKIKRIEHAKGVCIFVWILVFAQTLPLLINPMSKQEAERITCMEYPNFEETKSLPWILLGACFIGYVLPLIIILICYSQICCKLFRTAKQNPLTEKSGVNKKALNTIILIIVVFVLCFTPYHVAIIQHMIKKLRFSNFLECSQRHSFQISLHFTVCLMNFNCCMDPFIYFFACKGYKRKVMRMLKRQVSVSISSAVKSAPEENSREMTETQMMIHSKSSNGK

O=C(/C=C/c1ccc(Cl)cc1)N1CCN(c2c(Cl)cccc2[N+](=O)[O-])CC1 [CID: 5804570]
Suppression of 7α,25-OHC-induced β-arrestin recruitment (EBI2): best compound

C[C@H](CCCC(C)(C)O)[C@H]1CC[C@H]2[C@@H]3[C@H](O)C=C4C[C@@H](O)CC[C@]4(C)[C@H]3CC[C@]12C [7α,25-OHC, 7α,25-dihydroxycholesterol]
EC50 (FLAG-tagged human EBI2): 1 nM
EC50 ([1]; Mus musculus, B-cell, read-out: EC50, chemotaxis): 0.1 nM
Concentration at which chemotaxis peaked ([1]; both wt and EBI2-OE B cells): 1 nM
EC50 [2]: 3 nM
p38 activation [3]: dose-dependently activated
